Measured values from different studies.
Target: Casein kinase I isoform gamma-3 (CSNK1G3, Homo sapiens, UniProt Q9Y6M4)

`N#CC1(c2ccccn2)CCN(Cc2cc(C(=O)O)c(=O)n3ccccc23)CC1` gave a remaining binding of 93% (cell-free assay, competition with immobilised ligand; 1 µM).
`O=c1[nH]c2ccccc2n1C1CCN(Cc2ccc(-c3[nH]c4cc5ncnc5cc4nc3-c3ccccc3)cc2)CC1` has a remaining signal of 96.5% (cell-free assay; 0.5 µM).
`Cn1cc(-c2cccc(N3CCc4c(sc5c4CC(C)(C)C5)C3=O)c2CO)cc(Nc2ccncn2)c1=O` gave an inhibition of -1% (enzyme activity, inhibitor; 1 µM).
`COc1ncccc1-c1cnn2ccc(N3CCN(C(=O)OC(C)C)CC3)nc12` gave a remaining binding of 92% (binding, competition with immobilised ligand; 1 µM).
For `Cc1nn(C)cc1-c1nc2c(N3CCN(Cc4ccc(Cl)cc4)CC3)c(Cl)cnc2[nH]1`, the remaining binding was 100% (binding, competition with immobilised ligand; 1 µM).
`Cn1cc(-c2cc(F)cc(N3CCn4c(cc5c4CCCC5)C3=O)c2CO)cc(Nc2ccc(N3CCN(C4COC4)CC3)cn2)c1=O` has an inhibition of 7% (enzyme activity, inhibitor; 0.1 µM).
`COc1cc(Nc2ncc(F)c(Nc3ccc4c(n3)NC(=O)C(C)(C)O4)n2)cc(OC)c1OC` has an inhibition of 0% (binding, competition with immobilised ligand; 10 µM).
`CC(C)(C)c1cc(C=C(C#N)C#N)cc(Br)c1O` has a remaining activity of 85.8% (enzyme activity, inhibitor; 0.5 µM).
`Cn1cncc1[C@@](O)(COc1ccc(C#N)cc1-c1ccc(OC(F)(F)F)cc1)c1ccc(C#N)cc1` gave a remaining binding of 100% (cell-free assay, competition with immobilised ligand; 1 µM).
